# ChEMBL document CHEMBL5137029, “Chemically Tuning Resveratrol for the Effective Killing of Gram-Positive Pathogens” (J Nat Prod, 2022)
# Calls of active or inactive are those of the source. The rule behind the calls is not given here.
# Columns and labels:
# [1] = Cytotoxicity against human MRC5 cells assessed as cellular metabolism incubated for 72 hrs by MTT assay; format: toxicity, cell-based
# Summary of the method: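 MRC-5 cells in DMEM (1 g/L glucose) with 10% heat-inactivated FBS, 2 mM glutamine, penicillin/streptomycin, at 37 °C, 5% CO2. 5 × 10^3 cells/well seeded with increasing compound concentrations, 72 h. MTT added for 4 h, formazan dissolved in DMSO, A570 read. Sigmoidal fit for 50% growth reduction vs untreated; three independent experiments in triplicate.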
# Bacillus cereus [2] = assay: Antibacterial activity against Bacillus cereus ATCC 10987 assessed as membrane potential change at 0.5 to 2X MIC incubated for 20 mins by DiSC3(5) staining based assay; format: functional, organism-based
# Summary of the method: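 B. cereus grown in LB to OD600 1, washed in glucose-HEPES pH 7.4, OD600 0.5, loaded with 2 μM DiSC3(5) for 20 min at 37 °C for baseline. […] Gramicidin S positive control; untreated cells and dye-only medium negative controls; triplicate.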
# Bacillus cereus [3] = assay: Inhibition of electron transport chain in Bacillus cereus ATCC 10987 by measuring reduction of resazurin upto 120 min by resazurin dye based assay; conditions: DDE = dose-dependent effect
# Summary of the method: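 B. cereus grown in LB to OD600 1, washed and resuspended in cMHB at OD600 0.2 with 100 μg/mL resazurin. Compounds added at the indicated concentrations; resorufin fluorescence (ex/em 550/590 nm) read every 5 min for 125 min. CCCP at 400, 200, 100 μM positive control; untreated cells and medium with resazurin negative controls; triplicate.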
# Erythrocyte = assay: Hemolytic activity in human erythrocytes at […] incubated for 1 hrs; format: toxicity, cell-based; conditions: erythrocyte, 1 h, […]
# Bacillus cereus [4] = assay: Antibacterial activity against Bacillus cereus ATCC 10987 assessed as decrease in membrane integrity at 2x MIC incubated for 18 hrs by propidium iodide staining assay; format: functional, organism-based
# Summary of the method: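 B. cereus grown 18 h in LB at 37 °C, washed in 5 mM HEPES pH 7.4 + 5 mM glucose, OD600 0.5, loaded with 10 μg/mL propidium iodide for 10 min. […] Gramicidin S positive control; triplicate.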
# Bacillus cereus [5] = assay: Bactericidal activity against Bacillus cereus ATCC 10987 at 16 uM measured upto 24 hrs by CLSI based broth microdilution method; format: functional, organism-based
# Summary of the method: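 Each well then used as a 10% inoculum into fresh cMHB and incubated at 37 °C for 24 h. No regrowth in the MIC range was scored bactericidal, regrowth bacteriostatic. Triplicate.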
# Staphylococcus aureus [6] = assay: Bactericidal activity against Staphylococcus aureus LMG 8224 at […] measured upto 24 hrs by CLSI based broth microdilution method; format: functional, organism-based; conditions: dose 128.0 µM
# Enterococcus faecalis [7] = assay: Bactericidal activity against Enterococcus faecalis V583 at […] measured upto 24 hrs by CLSI based broth microdilution method; format: functional, organism-based; conditions: dose 128.0 µM
# Bacillus cereus [8] = assay: Bactericidal activity against Bacillus cereus ATCC 10987 at […] measured upto 24 hrs by CLSI based broth microdilution method; format: functional, organism-based; conditions: dose 128.0 µM
# Clostridium beijerinckii = assay: Antibacterial activity against Clostridium beijerinckii B504 incubated for 24 hrs by CLSI based broth microdilution method; format: functional
# Enterococcus faecalis [9] = assay: Antibacterial activity against Enterococcus faecalis V583 incubated for 20 hrs by CLSI based broth microdilution method; format: functional
# Staphylococcus aureus [10] = assay: Antibacterial activity against Staphylococcus aureus LMG 10147 incubated for 20 hrs by CLSI based broth microdilution method; format: functional
# Clostridium perfringens = assay: Antibacterial activity against Clostridium perfringens CECT376 incubated for 24 hrs by CLSI based broth microdilution method; format: functional
# Clostridium botulinum = assay: Antibacterial activity against Clostridium botulinum CECT551 incubated for 24 hrs by CLSI based broth microdilution method; format: functional
# Staphylococcus aureus [11] = assay: Antibacterial activity against Staphylococcus aureus LMG 8224 incubated for 20 hrs by CLSI based broth microdilution method; format: functional
# Staphylococcus aureus [12] = assay: Antibacterial activity against Staphylococcus aureus LMG 15975 incubated for 20 hrs by CLSI based broth microdilution method; format: functional
# Clostridium tetani = assay: Antibacterial activity against Clostridium tetani CECT 4629 incubated for 24 hrs by CLSI based broth microdilution method; format: functional
# Bacillus cereus [13] = assay: Antibacterial activity against Bacillus cereus ATCC 10987 incubated for 20 hrs by CLSI based broth microdilution method; format: functional
# Enterococcus faecalis [14] = assay: Antibacterial activity against Enterococcus faecalis LMG 08222 incubated for 20 hrs by CLSI based broth microdilution method; format: functional
# Bacillus cereus [15] = assay: Antibacterial activity against Bacillus cereus ATCC 14579 incubated for 20 hrs by CLSI based broth microdilution method; format: functional
# [16] = Antibacterial activity against Clostridium-ihumii AP5 incubated for 24 hrs by CLSI based broth microdilution method; format: functional
# Clostridioides difficile = assay: Antibacterial activity against Clostridium difficile CECT531 incubated for 24 hrs by CLSI based broth microdilution method; format: functional
# Enterococcus faecalis [17] = assay: Antibacterial activity against Enterococcus faecalis LMG 16216 incubated for 20 hrs by CLSI based broth microdilution method; format: functional
# Bacillus cereus [18] = assay: Antibacterial activity against Bacillus cereus ATCC 10987 assessed as reduction in intracellular ATP levels at 100 uM measured upto 120 min by BacTiter-Glo luminescent cell viability assay; format: functional, organism-based
# Summary of the method: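 B. cereus ATCC10987 was grown in LB at 37 °C to OD600 1, washed three times in G-HEPES, and resuspended in cMHB at OD600 0.25. Cells were exposed at 37 °C to compounds at 32 μM or to CCCP (100 μM, positive control). At 30, 60 and 120 min, BacTiter-Glo luminescence was read. ATP was normalised to OD600 and expressed as % of untreated cells. Run in triplicate.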
smiles,measurement,setting,value
CC[Si](CC)(CC)Oc1cc(O)cc(/C=C/c2ccc(O)cc2)c1,IC50 at 72 h,[1],21.3 µM
CCCCOc1cc(/C=C/c2ccc(OS(=O)(=O)O)cc2)cc(OS(=O)(=O)O)c1,Activity,Bacillus cereus [2],Active
same,inhibition,Bacillus cereus [3],Dde
same,Activity,Erythrocyte,Non-Toxic
same,Activity,Bacillus cereus [4],Active
same,Activity,Bacillus cereus [5],Active
Oc1ccc(/C=C/c2cc(O)cc(O)c2)cc1 [RESVERATROL],Activity,Bacillus cereus [2],Active
same,Activity,Staphylococcus aureus [6],Active
same,Activity,Erythrocyte,Non-Toxic
same,Activity,Enterococcus faecalis [7],Active
same,Activity,Bacillus cereus [8],Active
CCCCOc1cc(O)cc(/C=C/c2ccc(O)cc2)c1,MIC,Clostridium beijerinckii,26.6 µM
same,MIC,Enterococcus faecalis [9],128 µM
same,MIC,Staphylococcus aureus [10],64 µM
same,MIC,Clostridium perfringens,64 µM
same,MIC,Clostridium botulinum,32 µM
same,MIC,Staphylococcus aureus [11],64 µM
same,MIC,Staphylococcus aureus [12],32 µM
same,MIC,Clostridium tetani,16 µM
same,MIC,Bacillus cereus [13],32 µM
same,MIC,Enterococcus faecalis [14],128 µM
same,MIC,Bacillus cereus [15],32 µM
same,MIC,[16],64 µM
same,MIC,Clostridioides difficile,64 µM
same,MIC,Enterococcus faecalis [17],128 µM
N#CC(C#N)=NNc1cccc(Cl)c1,Activity,Bacillus cereus [18],Active
